Test results: article PMC2745083 (Neuropharmacology, 2009)

How the values were obtained:
LogD determination = format: physicochemical; settings: octanol/phosphate buffer, pH 7.4
Summary of the method: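 Formulated [11C]-labeled test compound was partitioned between octanol and phosphate buffer (pH 7.4), vortexed 2 min and centrifuged 2 min. Both layers were sampled. The octanol layer was serially transferred to fresh octanol/buffer and the procedure repeated, giving six sample sets. Radioactivity was measured in a well counter. logD = log(decay-corrected octanol activity × 10 / decay-corrected buffer activity).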

[1] = Plasma protein binding assay; format: in vitro ADME; settings: baboon
Summary of the method: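 Formulated [11C]-labeled test compound was incubated 10 min at room temperature in baboon plasma pooled from at least 4 animals. Total activity was sampled, then plasma was ultrafiltered through a Centrifree device (10 min centrifugation) and the filtrate counted. %unbound = Aunbound × 100 / total activity.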

[2] = [acetyl-11C]-SA from published data; ref Hooker et al., 2008; cited from earlier work
[3] = in vivo, 10 mg/kg; cited from earlier work
[4] = [acetyl-11C]-SA from published data; ref Hooker et al., 2008; cited from earlier work; remark: listed apart in the source
[5] = tested on: permeability glycoprotein (P-gp); settings: ref Teksin et al., 2009; cited from earlier work
[6] = baboon, i.v., acetyl-labeled SA, previous study; ref Hooker, 2008; cited from earlier work
[7] = not given; remark: listed apart in the source
[8] = Brain homogenate analysis for parent compound after i.p. injection; format: in vivo, Sprague Dawley rats; settings: rat, ~65 min post injection
Summary of the method: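 Male Sprague Dawley rats (7–8 weeks) under isoflurane/oxygen got the [11C]-labeled test compound i.p. via a butterfly catheter with a saline rinse (3.0 ± 0.4 mCi), followed by 60 min dynamic PET. Animals were decapitated and brains homogenized in water. The homogenate was precipitated with cold acetonitrile, vortexed and centrifuged (2000 rcf, 2 min). The supernatant was spiked with standard, γ-counted and run on HPLC; the co-eluting fraction was counted as a decay-corrected ratio to initial homogenate radioactivity.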

[9] = female, baboon (Papio anubis), in vivo, iv

SMILES | logD (LogD determination) | fraction unbound at 10 min [1] | lower average maximum brain concentration relative to [11C]-SA [9] | time of peak brain concentration [9] [s] | time to clear to half of maximum brain concentration [9] [min] | LogD (pH 7.4) [2] | antinociception after 30 minutes [3] | Plasma Protein Binding (% unbound) [4] | efflux by permeability glycoprotein (P-gp) [5] | residual radioactivity in brain at 60 min after injection [6] [% ID/cm^3] | time to be metabolized to ~50% in plasma ([7]; baboon plasma after i.v. injection) | maximum average concentration in the brain (baboon, bolus intravenous administration, whole brain ROI) [% ID/cm^3] | brain radioactivity at 60 min after injection (cleared to) (baboon, i.v., labeled at the methyl ester) [%] | proportion of parent compound remaining in brain homogenate [8] [%] | proportion of parent remaining in brain homogenate, fold higher than [11C]-SA [8] [fold] | plasma radioactivity that was parent compound [7, 9] [%]
COC(=O)[C@@H]1C[C@H](O)C(=O)[C@H]2[C@@]1(C)CC[C@H]1C(=O)O[C@H](c3ccoc3)C[C@]21C [SB, Salvinorin B] | 1.5 | 0.473 | approximately 20% | 70 | 6.0 |  |  |  |  |  |  |  |  |  |  | 
COC(=O)[C@@H]1C[C@H](OC(C)=O)C(=O)[C@H]2[C@@]1(C)CC[C@H]1C(=O)O[C@H](c3ccoc3)C[C@]21C [SA, Salvinorin A] |  |  |  |  |  | 2.34 ± 0.09 (n = 4) | no detectable antinociception | 16.1 % (n = 2) | efflux | 0.004 | under 5 min | 0.015 | 0.001 |  |  | 
CCOCO[C@H]1C[C@@H](C(=O)OC)[C@]2(C)CC[C@H]3C(=O)O[C@H](c4ccoc4)C[C@]3(C)[C@H]2C1=O [EOM-SB] | 2.46 ± 0.01 | 0.234 |  |  |  |  |  |  |  |  |  |  |  | 14 | ~3 | ~50
